Data as given in the RNAGym collection of RNA variant scans (doi:10.1126/science.aae0568).
This sample holds only a part of the variants without activity.

B1: tRNA (parent)
chain: GUUCCGUUGGCGUAAUGGUAACGCGUCUCCCUCCUAAGGAGAAGACUGCGGGUUCGAGUCCCGUACGGAACG

Variants of: B1
Test: yeast fitness relative to wild type (ratio to wild type); higher = fitter; tRNA-Arg(CCU), competitive growth, 37 C, YPD
Method in brief: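 Changes in genotype frequencies gave Darwinian fitness relative to wild type. Frequencies were read by 100-nucleotide paired-end sequencing of gene amplicons before and after pooled Saccharomyces cerevisiae strains, carrying tRNA-Arg(CCU) gene variants at the native locus, were competed in YPD at 37°C for 24 hours in six replicates. A genotype was kept only with ≥ 100 starting reads, and estimates < 0.5 were set to 0.5.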
With U16A U28A A45U C49A C66U the yeast fitness was ≤ 0.5. For U16C C24U C33U C55A, the yeast fitness was ≤ 0.5. For U16A C34U A36G A40C G44C, the yeast fitness was ≤ 0.5. In the case of U16C A21G A40C A42U C46U C49U G51A A70G, the yeast fitness is reported as ≤ 0.5. U16A G48A C61U showed a yeast fitness of 0.706. In the case of U16A U32A A40C G63C U64A C66G, the yeast fitness is reported as ≤ 0.5. For U16C A40U A57C C66U, the yeast fitness was ≤ 0.5. For U16C C27U U64G, the yeast fitness was 0.536. In the case of U16A C30G A40G U54C, the yeast fitness is reported as ≤ 0.5. In the case of U16A G17A A57G C66U, the yeast fitness is reported as ≤ 0.5. With U16A G50C U54G A69C the yeast fitness was ≤ 0.5. With U16C C33G C49A C55G G56C the yeast fitness was ≤ 0.5. With U16C C34G G38C C62G A69C the yeast fitness was ≤ 0.5. U16C C22U showed a yeast fitness of 0.741. In the case of U16C C22G, the yeast fitness is reported as 0.968. For U16C C29G C49U C60G, the yeast fitness was ≤ 0.5. With U16A G41C the yeast fitness was 0.668. With U16C A36G the yeast fitness was 1.03. With U16C C34A A37G U59A the yeast fitness was ≤ 0.5. For U16A A69U, the yeast fitness was 1.03. For U16A C31A, the yeast fitness was 0.645. U16A C31U showed a yeast fitness of 0.979. In the case of U16A C24U C34A C62A A65G, the yeast fitness is reported as ≤ 0.5. With U16C C29U A36U A40C C46U U64C the yeast fitness was ≤ 0.5. U16C A20G U32C gave a yeast fitness of 0.684. In the case of U16C C46A, the yeast fitness is reported as 1.02. U16C C46G gave a yeast fitness of 0.979. For U16C C22G G58A U64G, the yeast fitness was ≤ 0.5. U16A U47C C66U showed a yeast fitness of 0.893. With U16A G68U the yeast fitness was 0.837. With U16A G68A the yeast fitness was 1.08. With U16A G23C C29U C31G A57C the yeast fitness was ≤ 0.5. With U16C C27G C60G the yeast fitness was 0.603. For U16C C27G C33A G38C A42G, the yeast fitness was 0.884. With U16C C22A C31G C46A C49U U54C G68A the yeast fitness was ≤ 0.5. With U16C C33U G63C the yeast fitness was 0.508. For U16C A43C U54A C55U C60U G68A, the yeast fitness was ≤ 0.5. With U16A C61G C66G the yeast fitness was ≤ 0.5. For U16A G18A C31U C66U, the yeast fitness was ≤ 0.5. With U16C C46G A57U the yeast fitness was 0.588. With U16A G18C U35A C55G A69G the yeast fitness was 0.64. Work on U16A G56A A69C yielded a yeast fitness of 0.753. In the case of U16C C30A G41C A45C C46G, the yeast fitness is reported as ≤ 0.5. For U16A C29G C31G C55A C62U A69C, the yeast fitness was ≤ 0.5. Variant U16A U47G G48C has a yeast fitness of 0.536. U16A A45C A69C gave a yeast fitness of 0.662. U16C A40U U47A showed a yeast fitness of 0.532. In the case of U16A C30A U35G, the yeast fitness is reported as ≤ 0.5. With U16A C33G G58A G68C the yeast fitness was ≤ 0.5. With U16A C34A C60A the yeast fitness was 0.574. Work on U16A C24U G44C C61U yielded a yeast fitness of 0.66. Variant U16C C31G A36U C60G has a yeast fitness of 0.694. In the case of U16A C31A C33A U35C U47A, the yeast fitness is reported as ≤ 0.5. Work on U16A C31A A69C yielded a yeast fitness of 0.633. With U16A C24U C33U A36U A40U the yeast fitness was ≤ 0.5. With U16A C30U A40C G48C G67C the yeast fitness was ≤ 0.5. U16C A70G gave a yeast fitness of 0.945. In the case of U16C A70C, the yeast fitness is reported as 1.1. With U16C C22A U53C C66G A69U the yeast fitness was ≤ 0.5. Variant U16A C33G has a yeast fitness of 0.612. Variant U16A U32G has a yeast fitness of 0.684. With U16A C61U the yeast fitness was 1.02. For U16A C61G, the yeast fitness was 0.631. With U16A C29U A45G C46U A69U the yeast fitness was ≤ 0.5. With U16A C31A C34G the yeast fitness was ≤ 0.5. For U16A A45C G63C U64C, the yeast fitness was ≤ 0.5. In the case of U16C C31U, the yeast fitness is reported as 0.953. With U16C C31A the yeast fitness was 0.906. In the case of U16A U19C C33G A43G U54A, the yeast fitness is reported as ≤ 0.5. Work on U16C A65C yielded a yeast fitness of 0.955. U16C A65U showed a yeast fitness of 0.965. For U16C A65G, the yeast fitness was 0.95. With U16C A37G C61G A69G the yeast fitness was 0.687. In the case of U16A A57C C66U A69C, the yeast fitness is reported as ≤ 0.5. U16C A40U G67A showed a yeast fitness of 0.536. In the case of U16A G23A C29U C34G, the yeast fitness is reported as 0.734. With U16C C30U A36U the yeast fitness was ≤ 0.5. For U16A G18U A37C C60A A70G, the yeast fitness was ≤ 0.5. For U16C A36G G50A, the yeast fitness was 0.594. U16A G17A C22G showed a yeast fitness of 0.578. In the case of U16C A20U G25C, the yeast fitness is reported as ≤ 0.5. In the case of U16C A69C, the yeast fitness is reported as 0.889. With U16C C33G G51A C55A the yeast fitness was ≤ 0.5. Variant U16C C22G A43U has a yeast fitness of 0.692. In the case of U16C A40U A70U, the yeast fitness is reported as 0.683. In the case of U16A G18C A20G C22U A65C, the yeast fitness is reported as ≤ 0.5. For U16A G23C U26A C29U A42U G48A, the yeast fitness was 0.557. In the case of U16A U19A A45G, the yeast fitness is reported as 0.652. With U16A C24U C30G U35A C49A G67C the yeast fitness was 0.751. In the case of U16C A21C C31A A37G C55A, the yeast fitness is reported as ≤ 0.5. With U16A U28C G38C G39A A70G the yeast fitness was ≤ 0.5. For U16A G63C A65G, the yeast fitness was ≤ 0.5. For U16A U28C C33G A36U, the yeast fitness was ≤ 0.5. In the case of U16C A20C A21U C27G A42U, the yeast fitness is reported as ≤ 0.5. In the case of U16A U28G C66U, the yeast fitness is reported as ≤ 0.5. For U16A G63C, the yeast fitness was 0.676. In the case of U16A G52A, the yeast fitness is reported as 0.827. For U16C A37C A42G G56C, the yeast fitness was ≤ 0.5. U16C C22U G25A C31G G52A gave a yeast fitness of 0.589. For U16A G39A C60G A70G, the yeast fitness was ≤ 0.5. With U16C C29G U53A U64C the yeast fitness was ≤ 0.5. Work on U16A C24G U47C yielded a yeast fitness of 0.536. In the case of U16A U28A C49A, the yeast fitness is reported as ≤ 0.5. In the case of U16A U28A C49G, the yeast fitness is reported as ≤ 0.5. In the case of U16A G39A A42G C55A C62A C66U, the yeast fitness is reported as 0.528. With U16C A43U G48C C60G the yeast fitness was ≤ 0.5. For U16A C34U U47C A57U, the yeast fitness was ≤ 0.5. With U16C A37C C55G A69U the yeast fitness was ≤ 0.5. Work on U16C A43C yielded a yeast fitness of 1.01. For U16A G23C C29U C31G U47A, the yeast fitness was ≤ 0.5. With U16A A57U the yeast fitness was 0.732. Work on U16A A57G yielded a yeast fitness of 0.974. With U16A A57C the yeast fitness was 0.668. For U16C C33U G58A, the yeast fitness was ≤ 0.5. With U16C A21C G41A G56A the yeast fitness was ≤ 0.5. With U16A A45U the yeast fitness was 1. In the case of U16C A21U A43U C61A, the yeast fitness is reported as ≤ 0.5. U16A U47C G63A showed a yeast fitness of 0.869. With U16C A45U C49U G51A A57C C60G the yeast fitness was ≤ 0.5. With U16A G23A C29U C34G G58A the yeast fitness was ≤ 0.5. With U16C A43C U54A C60U G68A the yeast fitness was 0.55. For U16A G25A U28A, the yeast fitness was ≤ 0.5. Work on U16A C27G C49A A69G yielded a yeast fitness of 0.532. For U16C C24G U32A A69C, the yeast fitness was ≤ 0.5. In the case of U16A U47C A65U, the yeast fitness is reported as 0.727. In the case of U16A G18C G50A A57C, the yeast fitness is reported as ≤ 0.5. With U16C C22U G68C the yeast fitness was ≤ 0.5. For U16C C30A A37U, the yeast fitness was ≤ 0.5. In the case of U16A A45G G50A, the yeast fitness is reported as ≤ 0.5. U16A G17U G18C G48C showed a yeast fitness of 0.764. With U16A U64C C66U the yeast fitness was 0.68. U16A G58A gave a yeast fitness of 0.859. With U16C A37C G67A the yeast fitness was 0.553. For U16A C22U U28C U32C A42G C55G, the yeast fitness was ≤ 0.5. Variant U16A C22G A45C has a yeast fitness of 0.607. With U16A C27G U64C C66U G67A the yeast fitness was ≤ 0.5. With U16C C22U C24U C29U the yeast fitness was ≤ 0.5. For U16C C31U C33A C34G U35A G52A, the yeast fitness was ≤ 0.5. For U16A G23C U32C C33U, the yeast fitness was ≤ 0.5. With U16A C30U A36U G63A the yeast fitness was ≤ 0.5. With U16A C30G G44C the yeast fitness was ≤ 0.5. In the case of U16C A40C, the yeast fitness is reported as 0.923. In the case of U16C A40U, the yeast fitness is reported as 0.789. For U16A C55U C61G A65G, the yeast fitness was ≤ 0.5. With U16A C33U A36G G38C the yeast fitness was ≤ 0.5. U16A G18A gave a yeast fitness of 0.846. Variant U16A G25C has a yeast fitness of 0.974. Variant U16A U26C A70U has a yeast fitness of 0.558. In the case of U16A G25C C46G, the yeast fitness is reported as 1.07. For U16A U26C C30A, the yeast fitness was ≤ 0.5. In the case of U16A C22G C34U G51A, the yeast fitness is reported as ≤ 0.5. In the case of U16A C27A C62G, the yeast fitness is reported as ≤ 0.5. In the case of U16A G18C G39A G52A, the yeast fitness is reported as ≤ 0.5. With U16A C30G G50A A70G the yeast fitness was ≤ 0.5. U16C A40U A65C showed a yeast fitness of 0.626. In the case of U16A C29G A42G C46G A65U, the yeast fitness is reported as ≤ 0.5. In the case of U16A U54C C55G, the yeast fitness is reported as ≤ 0.5. In the case of U16A U35C C61G A65G, the yeast fitness is reported as ≤ 0.5. With U16A U28C G38C G39A the yeast fitness was ≤ 0.5. In the case of U16A G25A U32C, the yeast fitness is reported as 0.889. With U16C C22G U53A the yeast fitness was 0.544. In the case of U16A C24G A43C G63A, the yeast fitness is reported as ≤ 0.5. For U16A U19G C33U A40C G41A A43C C60U C61G, the yeast fitness was ≤ 0.5. U16A U26A showed a yeast fitness of 0.974. With U16A C24U C55U the yeast fitness was 0.913. For U16A C55A G68A, the yeast fitness was ≤ 0.5. For U16C C46A G56A, the yeast fitness was 0.769.
